Laboratory results reported in ChEMBL document CHEMBL1151949, “Alkaloids from the roots of Stemona aphylla” (2009).
Values after ≈ are worked out from the molar mass of the structure shown.

How the values were obtained:
Format in all cases: functional
Candida albicans = assay: Antimicrobial activity against Candida albicans ATCC 90028 after 24 hrs by broth dilution technique; conditions: ATCC 90028, 24 h
Method in brief: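 Broth dilution in trypticase soy broth, series from 500 to 1.95 µg/mL. Incubation at 37 °C for 24 h. MIC taken as lowest concentration with no visible growth. Amphotericin B served as antifungal positive control.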

Plutella xylostella = assay: Insecticidal activity against Plutella xylostella treated as topical application
Pseudomonas aeruginosa = assay: Antimicrobial activity against Pseudomonas aeruginosa ATCC 27853 after 24 hrs by broth dilution technique
Method in brief: (§1)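 Serial dilutions in trypticase soy broth spanning 500 to 1.95 µg/mL, tested by broth dilution; tubes incubated 37 °C for 24 h. MIC taken as lowest concentration tube with no visible organism growth. Gentamycin served as antibacterial positive control.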

Escherichia coli = assay: Antimicrobial activity against Escherichia coli ATCC 25922 after 24 hrs by broth dilution technique; method in brief: as §1
Staphylococcus aureus = assay: Antimicrobial activity against Staphylococcus aureus ATCC 25923 after 24 hrs by broth dilution technique; method in brief: as §1

With C[C@@H]1[C@H](O)[C@@H](C)/C=C/C=C/C=C/C=C/C=C/C=C/C=C/[C@H](O[C@@H]2O[C@H](C)[C@@H](O)[C@H](N)[C@@H]2O)C[C@@H]2O[C@](O)(C[C@@H](O)C[C@@H](O)[C@H](O)CC[C@@H](O)C[C@@H](O)CC(=O)O[C@H]1C)C[C@H](O)[C@H]2C(=O)O [AMPHOTERICIN B] the MFC (Candida albicans) was 0.7 µg/mL (≈ 0.758 µM).
With CNC(=O)ON=C(C)SC [METHOMYL] the LC50 (Plutella xylostella) was 1840 µg/mL (≈ 11300 µM).
In the case of C[C@@H]1C[C@H](C[C@@H](C)[C@H]2CCCCN3CCC[C@@H]23)OC1=O [STEMAPHYLLINE], the MFC (Candida albicans) is reported as 125 µg/mL (≈ 447 µM), the MIC (Candida albicans) is reported as 125 µg/mL (≈ 447 µM) and the MBC (Pseudomonas aeruginosa; ATCC 27853, 24 h) is reported as 125 µg/mL (≈ 447 µM). For the same compound, the MIC (Pseudomonas aeruginosa; ATCC 27853, 24 h) was 62.5 µg/mL (≈ 224 µM), the LC50 (Plutella xylostella) was 1820 µg/mL (≈ 6530 µM) and the MBC (Escherichia coli; ATCC 25922, 24 h) was 125 µg/mL (≈ 447 µM). For the same compound, the MIC (Escherichia coli; ATCC 25922, 24 h) was 62.5 µg/mL (≈ 224 µM), the MBC (Staphylococcus aureus; ATCC 25923, 24 h) was 250 µg/mL (≈ 895 µM) and the MIC (Staphylococcus aureus; ATCC 25923, 24 h) was 125 µg/mL (≈ 447 µM).
Compound GENTAMICIN has an MBC (Pseudomonas aeruginosa) of 1.46 µg/mL, an MIC (Pseudomonas aeruginosa) of 0.35 µg/mL and an MBC (Escherichia coli) of 5.62 µg/mL. It also gave an MIC (Escherichia coli) of 5.62 µg/mL, an MBC (Staphylococcus aureus) of 22.5 µg/mL and an MIC (Staphylococcus aureus) of 5.62 µg/mL.
